Test results from ChEMBL document CHEMBL1157100, “The alkyl-connected 2-amino-6-vinylpurine (AVP) crosslinking agent for improved selectivity to the cytosine base in RNA” (Bioorg Med Chem, 2010).
Calls of active or inactive are those of the source. No cut-off for these calls is given here.

Columns and labels:
Assay type in all cases: nucleic-acid assay
Nucleic Acid [1] = assay: Binding affinity to FAM-tagged d-(GAAAYAAGAGGAAAGA)-DNA assessed as crosslinking at 10 uM by alkylation method
Procedure, shortened: (§1)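 Reactive ODN at 10 µM with 1 µM FAM-labeled target DNA or RNA in 100 mM NaCl, 50 mM MES pH 5 plus RNase OUT, mixed at 0 °C and then incubated at 37 °C. Reactions were stopped at set times with formamide/EDTA/bromophenol blue buffer. Products were resolved on 15% denaturing polyacrylamide gel with 7 M urea, and FAM band intensities were quantified to give crosslinking yield.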

Nucleic Acid [2] = assay: Binding affinity to FAM-tagged r-(GAAAYAAGAGGAAAGA)-RNA assessed as crosslinking at 10 uM by alkylation method; procedure, shortened: as §1
Nucleic Acid [3] = assay: Binding affinity to r-(CGCUGGGCGUUAAUCAAAGAGGCGAAC)-RNA assessed as melting temperature at 1.5 uM by UV-visible spectrophotometry
Procedure, shortened: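 Each strand at 1.5 µM: ODN plus complementary 27-mer RNA in 100 mM NaCl, 50 mM MES pH 5. Samples were heated at 85 °C for 10 min and cooled slowly. Melting curves were recorded at 260 nm while warming 20 to 80 °C at 1.0 °C/min to obtain Tm.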

Nucleic Acid [4] = assay: Binding affinity to FAM-tagged r-(CAAGCGGAGAAAYUAAUUGCGGGUCGC)-RNA assessed as crosslinking at 10 uM by alkylation method; procedure, shortened: as §1

SMILES | Activity (Nucleic Acid [1]) | Activity (Nucleic Acid [2]) | Tm (Nucleic Acid [3]) [°C] | Activity (Nucleic Acid [4])
CSCCc1nc(N)nc2c1ncn2C[C@H]1C[C@H](OP(=O)(O)OC[C@H]2O[C@@H](n3cc(C)c(=O)[nH]c3=O)C[C@@H]2OP(=O)(O)OC[C@H]2O[C@@H](n3cc(C)c(=O)[nH]c3=O)C[C@@H]2OP(=O)(O)OC[C@H]2O[C@@H](n3ccc(N)nc3=O)[C@H](O)[C@@H]2OP(=O)(O)OC[C@H]2O[C@@H](n3cc(C)c(=O)[nH]c3=O)C[C@@H]2OP(=O)(O)OC[C@H]2O[C@@H](n3ccc(N)nc3=O)[C@H](O)[C@@H]2OP(=O)(O)OC[C@H]2O[C@@H](n3ccc(N)nc3=O)[C@H](O)[C@@H]2OP(=O)(O)OC[C@H]2O[C@@H](n3cc(C)c(=O)[nH]c3=O)C[C@@H]2OP(=O)(O)OC[C@H]2O[C@@H](n3cc(C)c(=O)[nH]c3=O)C[C@@H]2OP(=O)(O)OC[C@H]2O[C@@H](n3cc(C)c(=O)[nH]c3=O)C[C@@H]2OP(=O)(O)OC[C@H]2O[C@@H](n3ccc(N)nc3=O)[C@H](O)[C@@H]2OP(=O)(O)OC[C@H]2O[C@@H](n3cc(C)c(=O)[nH]c3=O)C[C@@H]2OP(=O)(O)O)[C@@H](COP(=O)(O)O[C@H]2C[C@H](n3cc(C)c(=O)[nH]c3=O)O[C@@H]2COP(=O)(O)O[C@H]2C[C@H](n3cc(C)c(=O)[nH]c3=O)O[C@@H]2COP(=O)(O)O[C@H]2C[C@H](n3cc(C)c(=O)[nH]c3=O)O[C@@H]2COP(=O)(O)O[C@H]2[C@@H](O)[C@H](n3ccc(N)nc3=O)O[C@@H]2CO)O1 | inactive | inactive |  | 
CSCCc1nc(N)nc2c1ncn2[C@H]1C[C@H](OP(=O)(O)OC[C@H]2O[C@@H](n3cnc4c(N)ncnc43)[C@H](O)[C@@H]2OP(=O)(O)OC[C@H]2O[C@@H](n3cc(C)c(=O)[nH]c3=O)C[C@@H]2OP(=O)(O)OC[C@H]2O[C@@H](n3cc(C)c(=O)[nH]c3=O)C[C@@H]2OP(=O)(O)OC[C@H]2O[C@@H](n3cnc4c(N)ncnc43)[C@H](O)[C@@H]2OP(=O)(O)OC[C@H]2O[C@@H](n3cnc4c(N)ncnc43)[C@H](O)[C@@H]2OP(=O)(O)OC[C@H]2O[C@@H](n3ccc(N)nc3=O)[C@H](O)[C@@H]2OP(=O)(O)OC[C@H]2O[C@@H](n3cnc4c(=O)[nH]c(N)nc43)[C@H](O)[C@@H]2OP(=O)(O)OC[C@H]2O[C@@H](n3ccc(N)nc3=O)[C@H](O)[C@@H]2OP(=O)(O)OC[C@H]2O[C@@H](n3ccc(N)nc3=O)[C@H](O)[C@@H]2OP(=O)(O)O)[C@@H](COP(=O)(O)O[C@H]2C[C@H](n3cc(C)c(=O)[nH]c3=O)O[C@@H]2COP(=O)(O)O[C@H]2C[C@H](n3cc(C)c(=O)[nH]c3=O)O[C@@H]2COP(=O)(O)O[C@H]2C[C@H](n3cc(C)c(=O)[nH]c3=O)O[C@@H]2COP(=O)(O)O[C@H]2[C@@H](O)[C@H](n3ccc(N)nc3=O)O[C@@H]2COP(=O)(O)O[C@H]2C[C@H](n3cc(C)c(=O)[nH]c3=O)O[C@@H]2COP(=O)(O)O[C@H]2[C@@H](O)[C@H](n3ccc(N)nc3=O)O[C@@H]2COP(=O)(O)O[C@H]2[C@@H](O)[C@H](n3ccc(N)nc3=O)O[C@@H]2COP(=O)(O)O[C@H]2[C@@H](O)[C@H](n3cnc4c(=O)[nH]c(N)nc43)O[C@@H]2COP(=O)(O)O[C@H]2[C@@H](O)[C@H](n3ccc(N)nc3=O)O[C@@H]2COP(=O)(O)O[C@H]2C[C@H](n3cc(C)c(=O)[nH]c3=O)O[C@@H]2COP(=O)(O)O[C@H]2C[C@H](n3cc(C)c(=O)[nH]c3=O)O[C@@H]2CO)O1 |  |  | 49.4 | Active
Cc1cn([C@H]2C[C@H](OP(=O)(O)OC[C@H]3O[C@@H](n4cc(C)c(=O)[nH]c4=O)C[C@@H]3OP(=O)(O)OC[C@H]3O[C@@H](n4ccc(N)nc4=O)[C@H](O)[C@@H]3OP(=O)(O)OC[C@H]3O[C@@H](n4cnc5c(=O)[nH]c(N)nc54)[C@H](O)[C@@H]3OP(=O)(O)OC[C@H]3O[C@@H](n4ccc(N)nc4=O)[C@H](O)[C@@H]3OP(=O)(O)OC[C@H]3O[C@@H](n4ccc(N)nc4=O)[C@H](O)[C@@H]3OP(=O)(O)OC[C@H]3O[C@@H](n4cc(C)c(=O)[nH]c4=O)C[C@@H]3OP(=O)(O)OC[C@H]3O[C@@H](n4ccc(N)nc4=O)[C@H](O)[C@@H]3OP(=O)(O)OC[C@H]3O[C@@H](n4cc(C)c(=O)[nH]c4=O)C[C@@H]3OP(=O)(O)OC[C@H]3O[C@@H](n4cc(C)c(=O)[nH]c4=O)C[C@@H]3OP(=O)(O)OC[C@H]3O[C@@H](n4cc(C)c(=O)[nH]c4=O)C[C@@H]3OP(=O)(O)OC[C@H]3O[C@@H](n4cnc5c(=O)[nH]c(N)nc54)[C@H](O)[C@@H]3OP(=O)(O)OC[C@H]3O[C@@H](n4cnc5c(N)ncnc54)[C@H](O)[C@@H]3OP(=O)(O)OC[C@H]3O[C@@H](n4cc(C)c(=O)[nH]c4=O)C[C@@H]3OP(=O)(O)OC[C@H]3O[C@@H](n4cc(C)c(=O)[nH]c4=O)C[C@@H]3OP(=O)(O)OC[C@H]3O[C@@H](n4cnc5c(N)ncnc54)[C@H](O)[C@@H]3OP(=O)(O)OC[C@H]3O[C@@H](n4cnc5c(N)ncnc54)[C@H](O)[C@@H]3OP(=O)(O)OC[C@H]3O[C@@H](n4ccc(N)nc4=O)[C@H](O)[C@@H]3OP(=O)(O)OC[C@H]3O[C@@H](n4cnc5c(=O)[nH]c(N)nc54)[C@H](O)[C@@H]3OP(=O)(O)OC[C@H]3O[C@@H](n4ccc(N)nc4=O)[C@H](O)[C@@H]3OP(=O)(O)OC[C@H]3O[C@@H](n4ccc(N)nc4=O)[C@H](O)[C@@H]3OP(=O)(O)O)[C@@H](CO)O2)c(=O)[nH]c1=O |  |  | 55.8 | 
CSCCc1nc(N)nc2c1ncn2[C@H]1C[C@H](OP(=O)(O)OC[C@H]2O[C@@H](n3cc(C)c(=O)[nH]c3=O)C[C@@H]2OP(=O)(O)OC[C@H]2O[C@@H](n3cc(C)c(=O)[nH]c3=O)C[C@@H]2OP(=O)(O)OC[C@H]2O[C@@H](n3ccc(N)nc3=O)[C@H](O)[C@@H]2OP(=O)(O)OC[C@H]2O[C@@H](n3cc(C)c(=O)[nH]c3=O)C[C@@H]2OP(=O)(O)OC[C@H]2O[C@@H](n3ccc(N)nc3=O)[C@H](O)[C@@H]2OP(=O)(O)OC[C@H]2O[C@@H](n3ccc(N)nc3=O)[C@H](O)[C@@H]2OP(=O)(O)OC[C@H]2O[C@@H](n3cc(C)c(=O)[nH]c3=O)C[C@@H]2OP(=O)(O)OC[C@H]2O[C@@H](n3cc(C)c(=O)[nH]c3=O)C[C@@H]2OP(=O)(O)OC[C@H]2O[C@@H](n3cc(C)c(=O)[nH]c3=O)C[C@@H]2OP(=O)(O)OC[C@H]2O[C@@H](n3ccc(N)nc3=O)[C@H](O)[C@@H]2OP(=O)(O)OC[C@H]2O[C@@H](n3cc(C)c(=O)[nH]c3=O)C[C@@H]2OP(=O)(O)O)[C@@H](COP(=O)(O)O[C@H]2C[C@H](n3cc(C)c(=O)[nH]c3=O)O[C@@H]2COP(=O)(O)O[C@H]2C[C@H](n3cc(C)c(=O)[nH]c3=O)O[C@@H]2COP(=O)(O)O[C@H]2C[C@H](n3cc(C)c(=O)[nH]c3=O)O[C@@H]2COP(=O)(O)O[C@H]2[C@@H](O)[C@H](n3ccc(N)nc3=O)O[C@@H]2CO)O1 | inactive | inactive |  | 
CSCCc1nc(N)nc2c1ncn2CC[C@H]1C[C@H](OP(=O)(O)OC[C@H]2O[C@@H](n3cnc4c(N)ncnc43)[C@H](O)[C@@H]2OP(=O)(O)OC[C@H]2O[C@@H](n3cc(C)c(=O)[nH]c3=O)C[C@@H]2OP(=O)(O)OC[C@H]2O[C@@H](n3cc(C)c(=O)[nH]c3=O)C[C@@H]2OP(=O)(O)OC[C@H]2O[C@@H](n3cnc4c(N)ncnc43)[C@H](O)[C@@H]2OP(=O)(O)OC[C@H]2O[C@@H](n3cnc4c(N)ncnc43)[C@H](O)[C@@H]2OP(=O)(O)OC[C@H]2O[C@@H](n3ccc(N)nc3=O)[C@H](O)[C@@H]2OP(=O)(O)OC[C@H]2O[C@@H](n3cnc4c(=O)[nH]c(N)nc43)[C@H](O)[C@@H]2OP(=O)(O)OC[C@H]2O[C@@H](n3ccc(N)nc3=O)[C@H](O)[C@@H]2OP(=O)(O)OC[C@H]2O[C@@H](n3ccc(N)nc3=O)[C@H](O)[C@@H]2OP(=O)(O)O)[C@@H](COP(=O)(O)O[C@H]2C[C@H](n3cc(C)c(=O)[nH]c3=O)O[C@@H]2COP(=O)(O)O[C@H]2C[C@H](n3cc(C)c(=O)[nH]c3=O)O[C@@H]2COP(=O)(O)O[C@H]2C[C@H](n3cc(C)c(=O)[nH]c3=O)O[C@@H]2COP(=O)(O)O[C@H]2[C@@H](O)[C@H](n3ccc(N)nc3=O)O[C@@H]2COP(=O)(O)O[C@H]2C[C@H](n3cc(C)c(=O)[nH]c3=O)O[C@@H]2COP(=O)(O)O[C@H]2[C@@H](O)[C@H](n3ccc(N)nc3=O)O[C@@H]2COP(=O)(O)O[C@H]2[C@@H](O)[C@H](n3ccc(N)nc3=O)O[C@@H]2COP(=O)(O)O[C@H]2[C@@H](O)[C@H](n3cnc4c(=O)[nH]c(N)nc43)O[C@@H]2COP(=O)(O)O[C@H]2[C@@H](O)[C@H](n3ccc(N)nc3=O)O[C@@H]2COP(=O)(O)O[C@H]2C[C@H](n3cc(C)c(=O)[nH]c3=O)O[C@@H]2COP(=O)(O)O[C@H]2C[C@H](n3cc(C)c(=O)[nH]c3=O)O[C@@H]2CO)O1 |  |  | 50.4 | Active
CSCCc1nc(N)nc2c1ncn2CCCC[C@H]1C[C@H](OP(=O)(O)OC[C@H]2O[C@@H](n3cc(C)c(=O)[nH]c3=O)C[C@@H]2OP(=O)(O)OC[C@H]2O[C@@H](n3cc(C)c(=O)[nH]c3=O)C[C@@H]2OP(=O)(O)OC[C@H]2O[C@@H](n3ccc(N)nc3=O)[C@H](O)[C@@H]2OP(=O)(O)OC[C@H]2O[C@@H](n3cc(C)c(=O)[nH]c3=O)C[C@@H]2OP(=O)(O)OC[C@H]2O[C@@H](n3ccc(N)nc3=O)[C@H](O)[C@@H]2OP(=O)(O)OC[C@H]2O[C@@H](n3ccc(N)nc3=O)[C@H](O)[C@@H]2OP(=O)(O)OC[C@H]2O[C@@H](n3cc(C)c(=O)[nH]c3=O)C[C@@H]2OP(=O)(O)OC[C@H]2O[C@@H](n3cc(C)c(=O)[nH]c3=O)C[C@@H]2OP(=O)(O)OC[C@H]2O[C@@H](n3cc(C)c(=O)[nH]c3=O)C[C@@H]2OP(=O)(O)OC[C@H]2O[C@@H](n3ccc(N)nc3=O)[C@H](O)[C@@H]2OP(=O)(O)OC[C@H]2O[C@@H](n3cc(C)c(=O)[nH]c3=O)C[C@@H]2OP(=O)(O)O)[C@@H](COP(=O)(O)O[C@H]2C[C@H](n3cc(C)c(=O)[nH]c3=O)O[C@@H]2COP(=O)(O)O[C@H]2C[C@H](n3cc(C)c(=O)[nH]c3=O)O[C@@H]2COP(=O)(O)O[C@H]2C[C@H](n3cc(C)c(=O)[nH]c3=O)O[C@@H]2COP(=O)(O)O[C@H]2[C@@H](O)[C@H](n3ccc(N)nc3=O)O[C@@H]2CO)O1 | inactive | inactive |  | 
